pIC50, pKi: −log10 of the molar value.
Columns and labels:
[1] = molecular target: T1, Kynurenine 3-monooxygenase (Rattus norvegicus, UniProt O88867); experiment: Inhibition of rat kidney Kynurenine 3-hydroxylase.
Procedure, shortened: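 The enzyme source was a crude mitochondrial fraction from rat kidney. The assay used 0.1 M K-phosphate pH 7.4 with 100 µM L-kynurenine plus 0.1 µCi L-[3-3H]kynurenine, 200 µM NADPH, and an NADPH-regenerating system, with 30 µg protein. Inhibitor was preincubated 15 min at 37 °C, then the reaction ran 10 min at 37 °C. Charcoal removed substrate and 3H2O was counted.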

[2] = molecular target: Kynurenine 3-monooxygenase (Rattus norvegicus) (UniProt O88867); experiment: Compound was evaluated for ex vivo inhibition of Kynurenine 3-hydroxylase activity in liver of rat after injecting perorally; assay type: tissue-based
Procedure, shortened: (§1)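 Rats got oral doses in 0.1% Tween-80 suspension (0.5 mL/100 g), five or six doses with four or five animals per dose, and were decapitated 2 h later. Kidney or liver was homogenized in 9 volumes of 0.32 M sucrose/5 mM Tris-HCl pH 7.4 with 0.5 mM PMSF. 25 µL homogenate was assayed by [3H]water release with 2 min incubation.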

[3] = molecular target: Kynurenine 3-monooxygenase (Rattus norvegicus) (UniProt O88867); experiment: Compound was evaluated for ex vivo inhibition of Kynurenine 3-hydroxylase activity in kidney of rat after injecting perorally; assay type: tissue-based; procedure, shortened: as §1
[4] = molecular target: T1, Kynurenine 3-monooxygenase; experiment: Inhibitory constant against Kynurenine 3-hydroxylase
Procedure, shortened: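 Competitive-inhibition kinetics on rat kidney crude mitochondrial kynurenine 3-hydroxylase. L-[3-3H]kynurenine saturation experiments with NADPH 200 μM plus a glucose 6-phosphate regenerating system, in 0.1 M potassium phosphate pH 7.4 at 37 °C. No preincubation; the enzyme was added to start the reaction. Read-out was tritiated water counted after charcoal removal of substrate. Ki was taken from replots of apparent Km versus inhibitor concentration; three experiments.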

[5] = tested on: Kynurenine 3-monooxygenase (Meriones unguiculatus); experiment: Compound was evaluated for ex vivo inhibition of Kynurenine 3-hydroxylase activity in Kidney from Gerbils after injecting perorally; settings: Gerbillinae
[6] = tested on: Kynurenine 3-monooxygenase (Meriones unguiculatus); experiment: Compound was evaluated for ex vivo inhibition of Kynurenine 3-hydroxylase activity in Liver from Gerbils after injecting perorally; settings: Gerbillinae
[7] = tested on: Kynurenine 3-monooxygenase (Meriones unguiculatus); experiment: Compound was evaluated for ex vivo inhibition of Kynurenine 3-hydroxylase activity in brain from Gerbils after injecting perorally; settings: Gerbillinae

T1 sequence (O88867 whole entry): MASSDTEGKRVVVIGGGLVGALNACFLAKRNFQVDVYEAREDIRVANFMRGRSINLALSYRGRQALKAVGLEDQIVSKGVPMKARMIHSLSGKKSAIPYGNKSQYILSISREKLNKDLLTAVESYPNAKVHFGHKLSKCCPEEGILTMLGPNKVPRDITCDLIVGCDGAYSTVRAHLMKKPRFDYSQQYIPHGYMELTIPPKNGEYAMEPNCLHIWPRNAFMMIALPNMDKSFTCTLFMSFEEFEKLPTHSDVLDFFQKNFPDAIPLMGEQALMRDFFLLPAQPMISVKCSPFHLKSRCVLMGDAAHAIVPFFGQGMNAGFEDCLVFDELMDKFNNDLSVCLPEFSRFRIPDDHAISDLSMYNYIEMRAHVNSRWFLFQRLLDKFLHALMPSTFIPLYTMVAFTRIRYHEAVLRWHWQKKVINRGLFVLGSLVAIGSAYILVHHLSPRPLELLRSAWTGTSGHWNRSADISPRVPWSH
Chain of Kynurenine 3-monooxygenase (Rattus norvegicus) (O88867 whole entry, looked up): as the sequence (O88867 whole entry) above

| Structure (SMILES) | pIC50 [1] | further results |
| --- | --- | --- |
| Cc1ccc(S(=O)(=O)Nc2nc(-c3ccc(O)c(C)c3)cs2)cc1 | 6.94 |  |
| O=[N+]([O-])c1cccc(-c2csc(NS(=O)(=O)c3ccccc3)n2)c1 | 6.70 |  |
| COc1ccc(S(=O)(=O)Nc2nc(-c3cccc([N+](=O)[O-])c3)cs2)cc1 | 7.29 | ED50 [2]: 9 µmol/kg; ED50 [3]: 3 µmol/kg |
| Nc1ccc(S(=O)(=O)Nc2nc(-c3cccc([N+](=O)[O-])c3)cs2)cc1 | 7.40 |  |
| O=C(O)c1[cH-]c(-c2cccc([N+](=O)[O-])c2)[o+]n1 | 5.57 |  |
| Cc1ccc(S(=O)(=O)Nc2nc(-c3ccc(Cl)c(Cl)c3)cs2)cc1 | 7.25 |  |
| COc1ccc(-c2csc(NS(=O)(=O)c3ccc(C)cc3)n2)cc1 | 6.62 |  |
| Cc1ccc(S(=O)(=O)Nc2nc(-c3ccccc3)cs2)cc1 | 6.33 |  |
| Cc1ccc(S(=O)(=O)Nc2nc(-c3ccc(Cl)cc3)cs2)cc1 | 7.25 |  |
| O=[N+]([O-])c1cccc(-c2cc(-c3nn[nH]n3)no2)c1 | 5.94 |  |
| Cc1ccc(-c2csc(NS(=O)(=O)c3ccc(C)cc3)n2)cc1 | 7.12 |  |
| NC(CC(=O)c1ccc(Cl)c(Cl)c1)C(=O)O (stereo unspecified) | 6.63 | ED50 [2]: 222 µmol/kg; pKi [4]: 7.02; ED50 [3]: 25.1 µmol/kg |
| COc1ccc(S(=O)(=O)Nc2nc(-c3cccc([N+](=O)[O-])c3)cs2)cc1OC | 7.43 | pKi [4]: 8.32 |
| Cc1ccc(S(=O)(=O)Nc2nc(-c3cccc([N+](=O)[O-])c3)cs2)cc1 | 7.32 | ED50 [2]: 33.4 µmol/kg; ED50 [3]: 13.3 µmol/kg |
| O=[N+]([O-])c1cccc(-c2csc(NS(=O)(=O)c3ccc(Cl)cc3)n2)c1 | 7.08 |  |
| CC(C)c1ccc(S(=O)(=O)Nc2nc(-c3cccc([N+](=O)[O-])c3)cs2)cc1 | 6.00 |  |
| Nc1ccc(S(=O)(=O)Nc2nc(-c3cc(C(F)(F)F)ccc3F)cs2)cc1 | 7.72 | ED50 [2]: 4.6 µmol/kg; ED50 [3]: 1.1 µmol/kg |
| O=C(O)CCC(=O)c1cccc([N+](=O)[O-])c1 | 5.24 |  |
| NC(CC(=O)c1cccc([N+](=O)[O-])c1)C(=O)O (stereo unspecified) | 6.11 |  |
| O=[N+]([O-])c1cccc(-c2csc(NS(=O)(=O)c3ccc(Cl)c(Cl)c3)n2)c1 | 6.92 |  |
| COc1ccc(S(=O)(=O)Nc2nc(-c3cc(C(F)(F)F)ccc3F)cs2)cc1OC | 7.41 | ED50 [2]: 5.3 µmol/kg; ED50 [5]: 1.8 µmol/kg; ED50 [3]: 6.6 µmol/kg; ED50 [6]: 0.9 µmol/kg; ED50 [7]: 5.2 µmol/kg |

— ChEMBL document CHEMBL1130431, “Synthesis and biochemical evaluation of N-(4-phenylthiazol-2-yl)benzenesulfonamides as high-affinity inhibitors of kynurenine 3-hydroxylase” (J Med Chem, 1997)
